In ChEMBL document CHEMBL2375287, “A novel series of histamine H4 receptor antagonists based on the pyrido[3,2-d]pyrimidine scaffold: comparison of hERG binding and target residence time with PF-3893787” (Bioorg Med Chem Lett, 2013):

Columns and labels:
[1] = organism: Homo sapiens; experiment: Selectivity ratio of Ki for human histamine H3 receptor to Ki for human histamine H4 receptor
[2] = target: T1, Histamine H4 receptor (Homo sapiens, UniProt Q9H3N8); experiment: Displacement of [3H]histamine from human histamine H4 receptor expressed in HEK cells; type: cell-based, HEK293
T1 sequence (Q9H3N8 whole entry): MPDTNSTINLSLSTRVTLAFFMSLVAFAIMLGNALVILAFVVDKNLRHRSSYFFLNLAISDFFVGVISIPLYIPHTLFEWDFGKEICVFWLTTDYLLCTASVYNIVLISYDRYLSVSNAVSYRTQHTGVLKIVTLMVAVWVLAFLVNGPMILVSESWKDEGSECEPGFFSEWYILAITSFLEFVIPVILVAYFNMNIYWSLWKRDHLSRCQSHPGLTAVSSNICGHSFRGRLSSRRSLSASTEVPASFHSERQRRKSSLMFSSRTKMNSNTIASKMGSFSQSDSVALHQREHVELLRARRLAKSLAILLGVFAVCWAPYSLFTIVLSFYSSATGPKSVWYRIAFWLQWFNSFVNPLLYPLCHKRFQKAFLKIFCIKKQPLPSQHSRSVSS
How it was run: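 Displacement of [3H]histamine from membranes of HEK cells transiently expressing human H4R, H3R or H1R. pKi given as mean ± SEM of at least three independent measurements; n = 2 where noted.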

[3] = target: Voltage-gated inwardly rectifying potassium channel KCNH2 (Homo sapiens, UniProt Q12809); experiment: Displacement of [3H]astemizole from human ERG channel
Voltage-gated inwardly rectifying potassium channel KCNH2, sequence (Q12809 whole entry): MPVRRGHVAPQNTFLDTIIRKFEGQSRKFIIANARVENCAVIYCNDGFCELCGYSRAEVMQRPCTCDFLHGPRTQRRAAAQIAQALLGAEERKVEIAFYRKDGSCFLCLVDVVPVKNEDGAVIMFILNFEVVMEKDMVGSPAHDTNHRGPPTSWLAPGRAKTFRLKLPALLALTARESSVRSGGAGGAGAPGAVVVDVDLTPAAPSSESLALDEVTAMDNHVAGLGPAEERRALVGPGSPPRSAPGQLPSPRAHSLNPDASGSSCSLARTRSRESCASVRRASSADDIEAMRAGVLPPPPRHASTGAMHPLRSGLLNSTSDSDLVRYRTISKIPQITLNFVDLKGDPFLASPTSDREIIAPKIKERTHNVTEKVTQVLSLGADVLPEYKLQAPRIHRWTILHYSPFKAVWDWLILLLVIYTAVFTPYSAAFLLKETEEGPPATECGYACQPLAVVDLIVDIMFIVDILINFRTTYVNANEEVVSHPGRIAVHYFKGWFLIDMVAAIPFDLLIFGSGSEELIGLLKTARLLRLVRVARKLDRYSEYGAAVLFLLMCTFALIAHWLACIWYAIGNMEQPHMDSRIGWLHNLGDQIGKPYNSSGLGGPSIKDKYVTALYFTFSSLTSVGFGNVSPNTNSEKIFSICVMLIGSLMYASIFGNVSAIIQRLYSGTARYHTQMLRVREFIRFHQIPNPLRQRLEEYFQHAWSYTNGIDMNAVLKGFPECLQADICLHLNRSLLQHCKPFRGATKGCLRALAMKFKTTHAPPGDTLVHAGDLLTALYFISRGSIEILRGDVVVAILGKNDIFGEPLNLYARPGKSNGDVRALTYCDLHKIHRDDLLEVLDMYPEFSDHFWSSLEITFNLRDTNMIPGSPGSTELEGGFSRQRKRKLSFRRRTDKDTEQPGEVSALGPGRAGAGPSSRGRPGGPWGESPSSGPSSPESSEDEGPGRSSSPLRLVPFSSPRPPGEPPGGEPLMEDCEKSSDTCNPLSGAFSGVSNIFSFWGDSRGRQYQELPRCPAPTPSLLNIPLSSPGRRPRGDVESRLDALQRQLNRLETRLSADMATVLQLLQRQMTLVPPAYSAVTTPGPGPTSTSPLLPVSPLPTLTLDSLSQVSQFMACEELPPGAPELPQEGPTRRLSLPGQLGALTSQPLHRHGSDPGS

[4] = target: Histamine H3 receptor (Homo sapiens, UniProt Q9Y5N1); experiment: Displacement of [3H]histamine from human histamine H3 receptor expressed in HEK cells; type: cell-based, HEK293
Histamine H3 receptor, sequence (Q9Y5N1 whole entry): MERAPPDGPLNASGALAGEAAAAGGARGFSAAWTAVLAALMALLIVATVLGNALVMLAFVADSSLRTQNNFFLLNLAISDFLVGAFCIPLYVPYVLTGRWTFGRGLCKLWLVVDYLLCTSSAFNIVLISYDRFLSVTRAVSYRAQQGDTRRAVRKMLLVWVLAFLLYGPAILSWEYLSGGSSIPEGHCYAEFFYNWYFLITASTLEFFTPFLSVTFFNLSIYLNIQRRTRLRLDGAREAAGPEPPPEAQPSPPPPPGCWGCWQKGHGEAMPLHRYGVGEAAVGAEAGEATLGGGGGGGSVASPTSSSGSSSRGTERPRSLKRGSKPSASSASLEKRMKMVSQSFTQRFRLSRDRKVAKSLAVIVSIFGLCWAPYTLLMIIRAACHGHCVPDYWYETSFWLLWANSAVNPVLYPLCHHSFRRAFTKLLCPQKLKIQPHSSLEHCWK

[5] = target: T1, Histamine H4 receptor; experiment: Antagonist activity at human histamine H4 receptor expressed in HEK cells assessed as inhibition of histamine-induced [35S]GTPgammaS binding; type: functional, cell-based, HEK293; conditions: for pKb: HEK293
[6] = target: Histamine H1 receptor (Homo sapiens, UniProt P35367); experiment: Displacement of [3H]histamine from human histamine H1 receptor expressed in HEK cells
Histamine H1 receptor, sequence (P35367 whole entry): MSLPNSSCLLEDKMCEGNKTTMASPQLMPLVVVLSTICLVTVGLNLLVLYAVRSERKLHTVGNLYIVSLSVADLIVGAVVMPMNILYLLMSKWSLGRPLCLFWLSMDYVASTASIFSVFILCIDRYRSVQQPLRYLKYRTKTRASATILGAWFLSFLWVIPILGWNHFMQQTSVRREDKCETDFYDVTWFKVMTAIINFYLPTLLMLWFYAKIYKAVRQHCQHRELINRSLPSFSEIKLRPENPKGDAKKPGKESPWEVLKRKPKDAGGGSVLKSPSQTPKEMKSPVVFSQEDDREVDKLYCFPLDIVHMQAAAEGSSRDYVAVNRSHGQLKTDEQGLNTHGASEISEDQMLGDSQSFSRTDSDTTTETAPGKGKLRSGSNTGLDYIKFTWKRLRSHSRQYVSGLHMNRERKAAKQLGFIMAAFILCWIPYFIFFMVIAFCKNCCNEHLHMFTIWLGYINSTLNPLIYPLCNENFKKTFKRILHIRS

[7] = target: Histamine H4 receptor (Rattus norvegicus, UniProt Q91ZY1); experiment: Binding affinity to rat histamine H4 receptor
Histamine H4 receptor (Rattus norvegicus, UniProt Q91ZY1), sequence (Q91ZY1 whole entry): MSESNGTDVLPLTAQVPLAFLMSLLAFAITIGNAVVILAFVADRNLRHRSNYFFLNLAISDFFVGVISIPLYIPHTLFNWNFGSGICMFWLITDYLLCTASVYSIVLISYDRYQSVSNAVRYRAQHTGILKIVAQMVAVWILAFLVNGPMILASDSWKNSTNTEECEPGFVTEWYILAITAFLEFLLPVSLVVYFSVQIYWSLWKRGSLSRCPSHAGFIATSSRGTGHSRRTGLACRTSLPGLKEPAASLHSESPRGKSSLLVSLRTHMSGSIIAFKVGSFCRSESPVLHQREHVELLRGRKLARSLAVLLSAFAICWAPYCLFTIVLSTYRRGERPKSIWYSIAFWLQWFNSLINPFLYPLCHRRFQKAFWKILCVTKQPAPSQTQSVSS

[8] = target: T1, Histamine H4 receptor; experiment: Displacement of [3H]histamine from human histamine H4 receptor expressed in HEK cells by competitive kinetic analysis; type: cell-based, HEK293
[9] = target: T2, Histamine H4 receptor (Mus musculus, UniProt Q91ZY2); experiment: Binding affinity to mouse histamine H4 receptor
T2 sequence (Q91ZY2 whole entry): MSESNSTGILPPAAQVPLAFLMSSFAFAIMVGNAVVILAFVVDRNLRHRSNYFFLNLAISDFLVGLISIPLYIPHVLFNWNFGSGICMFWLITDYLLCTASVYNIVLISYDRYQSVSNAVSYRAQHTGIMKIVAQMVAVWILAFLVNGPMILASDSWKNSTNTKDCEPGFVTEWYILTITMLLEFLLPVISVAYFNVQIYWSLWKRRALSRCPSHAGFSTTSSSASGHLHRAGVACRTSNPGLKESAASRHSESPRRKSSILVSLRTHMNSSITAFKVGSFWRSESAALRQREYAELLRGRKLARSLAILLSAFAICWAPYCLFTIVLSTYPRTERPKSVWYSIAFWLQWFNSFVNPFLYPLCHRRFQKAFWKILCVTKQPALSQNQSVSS

[10] = target: Histamine H2 receptor (Homo sapiens, UniProt P25021); experiment: Displacement of [3H]histamine from human histamine H2 receptor expressed in HEK cells
Histamine H2 receptor, sequence (P25021 whole entry): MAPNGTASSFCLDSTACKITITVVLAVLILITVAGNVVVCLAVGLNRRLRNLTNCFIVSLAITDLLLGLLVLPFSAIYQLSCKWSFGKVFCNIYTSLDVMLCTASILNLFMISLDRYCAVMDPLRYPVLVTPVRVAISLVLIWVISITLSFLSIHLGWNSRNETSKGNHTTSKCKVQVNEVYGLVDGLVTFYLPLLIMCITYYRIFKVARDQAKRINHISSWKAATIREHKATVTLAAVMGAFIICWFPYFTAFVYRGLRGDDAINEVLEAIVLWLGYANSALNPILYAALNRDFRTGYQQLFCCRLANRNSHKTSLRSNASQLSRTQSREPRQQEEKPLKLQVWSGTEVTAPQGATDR

Row | Compound | Ratio Ki [1] | Ki [2] [µM] | Ki [3] [µM] | Ki [4] [µM] | IC50 [5] [µM] | pKb [5] | Ki [6] [µM] | Ki [7] [µM] | Kd [8] [µM] | Ki [9] [µM] | Ki [10] [µM]
1 | CNC1CN(c2nc(N)nc3cc(C4CCCC4)ccc23)C1 | 47 | 0.00339 | 0.832 | 0.158 | – | – | – | – | – | – | –
2 | CC(C)(C)c1ccc2c(N3CCNCC3)nc(N)nc2c1 | 24 | 0.0355 | – | 0.851 | – | – | – | – | – | – | –
3 | CCc1ccc2c(N3CC[C@@H](NC)C3)nc(N)nc2c1 | 56 | 0.017 | 2.75 | 0.603 | – | – | – | – | – | – | –
4 | CN[C@@H]1CCN(c2nc(N)nc3cc(C(C)C)cnc23)C1 | 12 | 0.0123 | – | 0.145 | – | – | – | – | – | – | –
5 | CNC1CN(c2nc(N)nc3cc(C(C)(C)C)ccc23)C1 | 32 | 0.0151 | – | 0.49 | – | – | – | – | – | – | –
6 | Nc1nc(N2CCNCC2)c2ccc(C3CC3)cc2n1 | 13 | 0.0115 | 4.68 | 0.155 | – | – | – | – | – | – | –
7 | CNC1CN(c2nc(N)nc3cc(C#N)cnc23)C1 | 186 | 0.0537 | > 100 | 9.55 | – | – | – | – | – | – | –
8 | CN[C@@H]1CCN(c2nc(N)nc3cc(C4CC4)ccc23)C1 | 8 | 0.0219 | – | 0.178 | – | – | – | – | – | – | –
9 | CN[C@@H]1CCN(c2nc(N)nc3cc(C4CC4)cnc23)C1 | 98 | 0.0102 | > 100 | 1 | – | – | – | – | – | – | –
10 | CNC1CN(c2nc(N)nc3cc(C4CC4)cnc23)C1 | 120 | 0.00525 | > 100 | 0.631 | 0.0708 | 8.33 | 20.9 | 0.0295 | 0.0135 | 0.0151 | –
11 | CCc1ccc2c(N3CCNCC3)nc(N)nc2c1 | 15 | 0.0148 | 1.51 | 0.219 | – | – | – | – | – | – | –
12 | CNC1CN(c2nc(N)nc3cc(C4CCCC4)cnc23)C1 | 23 | 0.00646 | > 100 | 0.151 | 0.0977 | 8.2 | 16.6 | 0.0275 | 0.0102 | 0.0195 | 2.82
13 | CNC1CN(c2nc(N)nc3cc(C4CC4)ccc23)C1 | 98 | 0.00708 | 3.63 | 0.692 | – | – | – | – | – | – | –
14 | CN1CCN(c2nc(N)nc3ccccc23)CC1 | – | 0.0447 | – | – | – | – | – | – | – | – | –
15 | Nc1nc(N2CCNCC2)c2ccc(-c3ccco3)cc2n1 | – | 0.0151 | – | – | – | – | – | – | 0.0407 | – | –
16 | CCc1cnc2c(N3CCN(C)CC3)nc(N)nc2c1 | – | 0.00933 | – | 0.214 | – | – | – | – | – | – | –
17 | CCc1ccc2c(N3CC(NC)C3)nc(N)nc2c1 | 89 | 0.0112 | 2.45 | 0.617 | – | – | – | – | – | – | –
18 | CCc1cnc2c(N3CC(NC)C3)nc(N)nc2c1 | 72 | 0.0107 | 34.7 | 0.776 | 0.112 | 8.14 | 33.9 | 0.0708 | 0.00851 | 0.0501 | 14.1
19 | CN[C@@H]1CCN(c2cc(NCC3CC3)nc(N)n2)C1 [ADRIFORANT] | 22 | 0.0102 | 3.47 | 0.186 | 0.0537 | 8.46 | – | 0.055 | 0.0251 | 0.055 | –
20 | CCc1cnc2c(N3CC[C@@H](NC)C3)nc(N)nc2c1 | 166 | 0.00912 | 43.7 | 1.51 | 0.126 | 8.08 | 11.2 | 0.138 | 0.0214 | 0.0851 | 3.16
21 | Nc1nc(N2CCNCC2)c2ccc(C3CCCC3)cc2n1 | 27 | 0.0123 | 3.39 | 0.331 | – | – | – | – | – | – | –
22 | CN1CCN(c2nc(N)nc3cccnc23)CC1 | – | 0.0309 | – | – | – | – | – | – | – | – | –
23 | CNC1CN(c2nc(N)nc3cc(C(C)C)cnc23)C1 | – | 0.0251 | – | 0.832 | – | – | – | – | – | – | –
